Experimental data as given in ChEMBL document CHEMBL5107947, “Estimating the cooperativity of PROTAC-induced ternary complexes using 19F NMR displacement assay” (RSC Med Chem, 2021).
Active and inactive are the calls of the source. The calls are words filed in the database; no cut-off is given here.

Columns and labels:
[1] = target: T1, Von Hippel-Lindau disease tumor suppressor/Elongin B/Elongin C (Homo sapiens, UniProt P40337); assay: Binding affinity to VCB E3 ligase (unknown origin) assessed as binary equilibrium dissociation constant by 19F NMR assay; assay type: protein-complex assay
T1 sequence (P40337 whole entry, looked up): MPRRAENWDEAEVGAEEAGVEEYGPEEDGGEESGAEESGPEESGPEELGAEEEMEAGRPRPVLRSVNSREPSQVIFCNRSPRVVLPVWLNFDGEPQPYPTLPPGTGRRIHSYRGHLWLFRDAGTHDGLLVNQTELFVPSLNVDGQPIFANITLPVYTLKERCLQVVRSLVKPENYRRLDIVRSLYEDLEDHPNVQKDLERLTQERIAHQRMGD

[2] = target: T1, Von Hippel-Lindau disease tumor suppressor/Elongin B/Elongin C; assay: Displacement of (2S,4R)-N-(4-bromobenzyl)-4-hydroxy-1-(3,3,3-trifluoropropanoyl)pyrrolidine-2-carboxamide from VBC E3 ligase (unknown origin) binary complex assessed as inhibition constant by 19F NMR assay; assay type: protein-complex assay
Summary of the method: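 Binary competition by 19F CPMG NMR, without Brd4(2): spy molecule 19 at 50 μM, VBC at 1 μM, titrated with increasing PROTAC concentrations. Spy molecule alone and spy molecule plus VBC served as 100% and 0% displacement references.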

[3] = target: T2, von Hippel-Lindau disease tumor suppressor/Bromodomain-containing protein 4/Elongin-B/Elongin-C (Homo sapiens, UniProt O60885+P40337+Q15369+Q15370); assay: Displacement of (2S,4R)-N-(4-bromobenzyl)-4-hydroxy-1-(3,3,3-trifluoropropanoyl)pyrrolidine-2-carboxamide from BRD4 bromodomain 2/VBC E3 ligase (unknown origin) ternary complex assessed as inhibition constant by 19F NMR assay; assay type: protein assay
T2 sequence (P40337 whole entry, looked up, other chains not shown): as the sequence (P40337 whole entry, looked up) above
T2 sequence (Q15369 whole entry, looked up, other chains not shown): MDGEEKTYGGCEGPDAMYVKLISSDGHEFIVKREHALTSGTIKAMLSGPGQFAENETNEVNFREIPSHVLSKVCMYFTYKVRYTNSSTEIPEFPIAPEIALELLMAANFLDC
T2 sequence (Q15370 whole entry, looked up, other chains not shown): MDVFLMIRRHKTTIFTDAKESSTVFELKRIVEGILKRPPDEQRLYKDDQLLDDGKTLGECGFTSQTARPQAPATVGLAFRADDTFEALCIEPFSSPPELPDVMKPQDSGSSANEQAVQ
Summary of the method: (§1)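 19F CPMG NMR displacement of spy molecule 19 (50 μM) from VBC (1 μM) with increasing PROTAC concentrations, in the presence of 10 μM Brd4(2). Spectra of free spy molecule and spy molecule with VBC set 100% and 0% displacement.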

[4] = target: T2, von Hippel-Lindau disease tumor suppressor/Bromodomain-containing protein 4/Elongin-B/Elongin-C; assay: Displacement of (2S,4R)-N-(4-bromobenzyl)-4-hydroxy-1-(3,3,3-trifluoropropanoyl)pyrrolidine-2-carboxamide from BRD4 bromodomain 2/VBC E3 ligase (unknown origin) ternary complex by 19F NMR assay; assay type: protein assay; summary of the method: as §1
[5] = target: T1, Von Hippel-Lindau disease tumor suppressor/Elongin B/Elongin C; assay: (§2) Displacement of (2S,4R)-N-(4-bromobenzyl)-4-hydroxy-1-(3,3,3-trifluoropropanoyl)pyrrolidine-2-carboxamide from VBC E3 ligase (unknown origin) binary complex by 19F NMR assay; assay type: protein-complex assay
Summary of the method: (§3)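 Competitive 19F CPMG NMR displacement of spy molecule 19 (50 μM) from VBC (1 μM) across a titration of PROTAC concentrations. Free spy alone and spy with VBC served as the 100% and 0% displacement controls. For ternary runs Brd4(2) was present at 10 μM.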

Homo sapiens [6] = organism: Homo sapiens; assay: (§4) Co-operativity factor, ratio of Ki for displacement of (2S,4R)-N-(4-bromobenzyl)-4-hydroxy-1-(3,3,3-trifluoropropanoyl)pyrrolidine-2-carboxamide from VBC E3 ligase (unknown origin) binary complex assessed as inhibition constant to Ki for displacement of (2S,4R)-N-(4-bromobenzyl)-4-hydroxy-1-(3,3,3-trifluoropropanoyl)pyrrolidine-2-carboxamide from BRD4 bromodomain 2/VBC E3 ligase (unknown origin) ternary complex assessed as inhibition constant by ITC assay
Homo sapiens [7] = organism: Homo sapiens; assay: as §4, with “19F NMR” for “ITC”
Homo sapiens [8] = organism: Homo sapiens; assay: as §4, with “SPR” for “ITC”
Homo sapiens [9] = organism: Homo sapiens; assay: as §4, with “dual VBC” for “BRD4 bromodomain 2/VBC”, “19F NMR” for “ITC”
[10] = target: T1, Von Hippel-Lindau disease tumor suppressor/Elongin B/Elongin C; assay: Displacement of (2S,4R)-N-(4-bromobenzyl)-4-hydroxy-1-(3,3,3-trifluoropropanoyl)pyrrolidine-2-carboxamide from dual VBC E3 ligase (unknown origin) ternary complex by 19F NMR assay; assay type: protein-complex assay
Summary of the method: (§5)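 Same 19F CPMG displacement format, with spy molecule 19 at 50 μM and VBC at 1 μM. PROTAC was titrated over a range of concentrations, with spy-only and spy+VBC spectra as the 100% and 0% displacement controls. IC50 was read as 50% dissociation of the spy–VBC complex.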

[11] = target: T1, Von Hippel-Lindau disease tumor suppressor/Elongin B/Elongin C; assay: Displacement of (2S,4R)-N-(4-bromobenzyl)-4-hydroxy-1-(3,3,3-trifluoropropanoyl)pyrrolidine-2-carboxamide from dual VBC E3 ligase (unknown origin) ternary complex assessed as inhibition constant by 19F NMR assay; assay type: protein-complex assay; summary of the method: as §5
Homo sapiens [12] = organism: Homo sapiens; assay: as §4, with “dual VBC” for “BRD4 bromodomain 2/VBC”
[13] = Displacement of (2S,4R)-N-(4-bromobenzyl)-4-hydroxy-1-(3,3,3-trifluoropropanoyl)pyrrolidine-2-carboxamide from BRD3 bromodomain 1/VBC E3 ligase (unknown origin) ternary complex by 19F NMR assay; set-up: species or system Homo sapiens
[14] = Displacement of (2S,4R)-N-(4-bromobenzyl)-4-hydroxy-1-(3,3,3-trifluoropropanoyl)pyrrolidine-2-carboxamide from BRD3 bromodomain 2/VBC E3 ligase (unknown origin) ternary complex assessed as inhibition constant by 19F NMR assay; set-up: species or system Homo sapiens
[15] = Displacement of (2S,4R)-N-(4-bromobenzyl)-4-hydroxy-1-(3,3,3-trifluoropropanoyl)pyrrolidine-2-carboxamide from BRD3 bromodomain 1/VBC E3 ligase (unknown origin) ternary complex assessed as inhibition constant by 19F NMR assay; set-up: species or system Homo sapiens
[16] = Displacement of (2S,4R)-N-(4-bromobenzyl)-4-hydroxy-1-(3,3,3-trifluoropropanoyl)pyrrolidine-2-carboxamide from BRD3 bromodomain 2/VBC E3 ligase (unknown origin) ternary complex by 19F NMR assay; set-up: species or system Homo sapiens
[17] = target: Von Hippel-Lindau disease tumor suppressor/Elongin B/Elongin C (Homo sapiens) (UniProt P40337+Q15370+Q15369); assay: as §2; assay type: protein-complex assay; summary of the method: as §3
Chain of Von Hippel-Lindau disease tumor suppressor/Elongin B/Elongin C (Homo sapiens) (P40337 whole entry, looked up): as the sequence (P40337 whole entry, looked up) above
Chain of Von Hippel-Lindau disease tumor suppressor/Elongin B/Elongin C (Homo sapiens) (Q15369 whole entry, looked up): as the sequence (Q15369 whole entry, looked up, other chains not shown) above
Chain of Von Hippel-Lindau disease tumor suppressor/Elongin B/Elongin C (Homo sapiens) (Q15370 whole entry, looked up): as the sequence (Q15370 whole entry, looked up, other chains not shown) above

Row | Kd [1] | SMILES | Ki [2] | Ki [3] | IC50 [4] | IC50 [5] | Ratio Ki (Homo sapiens [6]) | Ratio Ki (Homo sapiens [7]) | other results
1 | 67 µM | Cc1ncsc1-c1ccc(CNC(=O)[C@@H]2C[C@@H](O)CN2C(=O)CC(C)(C)C)cc1C(F)(F)F |  |  |  |  |  |  | 
2 |  | CC(=O)N1c2ccc(-c3ccc(C(=O)NCCOCCOCCOCCOCC(=O)N[C@H](C(=O)N4C[C@H](O)C[C@H]4C(=O)NCc4ccc(-c5scnc5C)cc4)C(C)(C)C)cc3)cc2[C@H](Nc2ccc(Cl)cc2)C[C@@H]1C | 0.471 µM | 0.597 µM | 1.31 µM | 1.14 µM | 0.6 | 0.8 | Ratio Ki (Homo sapiens [8]): 0.4
3 |  | Cc1ncsc1-c1ccc(CNC(=O)[C@@H]2C[C@@H](O)CN2C(=O)[C@@H](NC(=O)COCCOCCOCCOCCOCCOCC(=O)N[C@H](C(=O)N2C[C@H](O)C[C@H]2C(=O)NCc2ccc(-c3scnc3C)cc2)C(C)(C)C)C(C)(C)C)cc1 |  |  |  |  |  |  | Ratio Ki (Homo sapiens [9]): 7; IC50 [10]: 0.277 µM; Ki [11]: 0.039 µM; Ratio Ki (Homo sapiens [12]): 7
4 |  | Cc1ncsc1-c1ccc(CNC(=O)[C@@H]2C[C@H](O)CN2C(=O)[C@@H](NC(=O)COCCOCCOCCOCCOCC(=O)N[C@H](C(=O)N2C[C@@H](O)C[C@H]2C(=O)NCc2ccc(-c3scnc3C)cc2)C(C)(C)C)C(C)(C)C)cc1 | 0.287 µM |  |  | 0.888 µM |  |  | 
5 |  | CC(=O)N1c2ccc(-c3ccc(C(=O)NCCOCCOCC(=O)N[C@H](C(=O)N4C[C@H](O)C[C@H]4C(=O)NCc4ccc(-c5scnc5C)cc4)C(C)(C)C)cc3)cc2[C@H](Nc2ccc(Cl)cc2)C[C@@H]1C | 0.529 µM | 1.19 µM | 2.11 µM | 1.21 µM | 0.1 | 0.4 | Ratio Ki (Homo sapiens [8]): 0.2
6 |  | Cc1ncsc1-c1ccc(CNC(=O)[C@@H]2C[C@@H](O)CN2C(=O)[C@@H](NC(=O)COCCOCCOCCNC(=O)C[C@@H]2N=C(c3ccc(Cl)cc3)c3c(sc(C)c3C)-n3c(C)nnc32)C(C)(C)C)cc1 |  |  |  |  |  |  | IC50 [13]: 0.66 µM; Ki [14]: 0.153 µM; Ki [15]: 0.118 µM; IC50 [16]: 0.708 µM
7 | 25 µM | Cc1ncsc1-c1ccc(CNC(=O)[C@@H]2C[C@@H](O)CN2C(=O)C(F)(F)F)cc1 |  |  |  |  |  |  | 
8 |  | Cc1ncsc1-c1ccc(CNC(=O)[C@@H]2C[C@H](O)CN2C(=O)[C@@H](NC(=O)COCCOCCOCCOCCOCCOCC(=O)N[C@H](C(=O)N2C[C@@H](O)C[C@H]2C(=O)NCc2ccc(-c3scnc3C)cc2)C(C)(C)C)C(C)(C)C)cc1 |  |  |  |  |  |  | Activity [17]: Active
9 |  | Cc1ncsc1-c1ccc(CNC(=O)[C@@H]2[C@H](F)[C@@H](O)CN2C(=O)[C@@H](NC(=O)COCCOCCOCCNC(=O)C[C@@H]2N=C(c3ccc(Cl)cc3)c3c(sc(C)c3C)-n3c(C)nnc32)C(C)(C)C)cc1 | 2.06 µM | 0.071 µM | 0.346 µM | 3.02 µM | 29 | 29 | 

Row | SMILES | Kd [1] | Ki [2] | Ki [3] | IC50 [4] | IC50 [5] | Ratio Ki (Homo sapiens [6]) | Ratio Ki (Homo sapiens [7]) | other results
10 | O=C(NCc1ccc(Br)cc1)[C@@H]1C[C@@H](O)CN1C(=O)CC(F)(F)F | 145 µM |  |  |  |  |  |  | 
